Measurements taken from ChEMBL document CHEMBL3751740, “New MKLP-2 inhibitors in the paprotrain series: Design, synthesis and biological evaluations” (Bioorg Med Chem, 2016).

What was measured:
[1] = target: T1, Kinesin-like protein KIF23 (Homo sapiens) (UniProt Q02241); assay: Inhibition of porcine brain microtubule-stimulated human recombinant GST-tagged MKLP1 ATPase activity at 15 uM by microplate reader in presence of Mg2+ ATP relative to control
T1 sequence (whole entry): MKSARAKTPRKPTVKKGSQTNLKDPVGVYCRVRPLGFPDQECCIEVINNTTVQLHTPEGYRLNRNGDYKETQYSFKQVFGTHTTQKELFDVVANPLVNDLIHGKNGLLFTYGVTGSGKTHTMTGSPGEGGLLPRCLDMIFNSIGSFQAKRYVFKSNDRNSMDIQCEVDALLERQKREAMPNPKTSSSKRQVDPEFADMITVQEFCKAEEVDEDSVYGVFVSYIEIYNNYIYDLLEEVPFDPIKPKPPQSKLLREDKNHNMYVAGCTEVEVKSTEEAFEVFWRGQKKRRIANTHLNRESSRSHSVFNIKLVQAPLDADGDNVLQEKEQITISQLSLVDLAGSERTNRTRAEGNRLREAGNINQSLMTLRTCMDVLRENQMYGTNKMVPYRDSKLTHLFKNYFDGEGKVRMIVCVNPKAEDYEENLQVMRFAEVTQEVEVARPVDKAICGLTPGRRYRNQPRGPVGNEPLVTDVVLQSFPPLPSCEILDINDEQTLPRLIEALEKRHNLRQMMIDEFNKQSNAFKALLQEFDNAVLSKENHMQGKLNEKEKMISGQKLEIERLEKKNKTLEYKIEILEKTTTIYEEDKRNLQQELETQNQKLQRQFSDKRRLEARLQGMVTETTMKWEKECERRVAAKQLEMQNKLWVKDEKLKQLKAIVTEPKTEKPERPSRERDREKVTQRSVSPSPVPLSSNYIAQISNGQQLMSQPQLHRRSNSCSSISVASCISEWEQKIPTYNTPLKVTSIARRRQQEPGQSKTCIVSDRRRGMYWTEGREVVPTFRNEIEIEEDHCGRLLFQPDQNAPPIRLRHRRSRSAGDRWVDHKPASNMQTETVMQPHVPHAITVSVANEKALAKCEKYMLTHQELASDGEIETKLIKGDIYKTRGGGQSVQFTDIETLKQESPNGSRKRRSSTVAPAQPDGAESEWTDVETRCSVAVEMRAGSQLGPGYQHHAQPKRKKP
Method in brief: (§1)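 Each kinesin motor domain was tested against MT-stimulated ATPase at 22 °C in triplicate, with compounds at 15 µM. Buffer was 7.5 mM PIPES-NaOH pH 7.0 with MgCl2, Taxol, ELIPA reagents and 1.25 mg/mL MTs. Reactions were started with 1 mM Mg2+ATP and read kinetically at 360 nm. Monastrol and AMP-PNP (1 mM) were the controls.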

[2] = target: T2, Kinesin-like protein KIFC3 (Homo sapiens) (UniProt Q9BVG8); assay: Inhibition of porcine brain microtubule-stimulated human recombinant GST-tagged KIFC3 ATPase activity at 15 uM by microplate reader in presence of Mg2+ ATP relative to control; method in brief: as §1
T2 sequence (whole entry): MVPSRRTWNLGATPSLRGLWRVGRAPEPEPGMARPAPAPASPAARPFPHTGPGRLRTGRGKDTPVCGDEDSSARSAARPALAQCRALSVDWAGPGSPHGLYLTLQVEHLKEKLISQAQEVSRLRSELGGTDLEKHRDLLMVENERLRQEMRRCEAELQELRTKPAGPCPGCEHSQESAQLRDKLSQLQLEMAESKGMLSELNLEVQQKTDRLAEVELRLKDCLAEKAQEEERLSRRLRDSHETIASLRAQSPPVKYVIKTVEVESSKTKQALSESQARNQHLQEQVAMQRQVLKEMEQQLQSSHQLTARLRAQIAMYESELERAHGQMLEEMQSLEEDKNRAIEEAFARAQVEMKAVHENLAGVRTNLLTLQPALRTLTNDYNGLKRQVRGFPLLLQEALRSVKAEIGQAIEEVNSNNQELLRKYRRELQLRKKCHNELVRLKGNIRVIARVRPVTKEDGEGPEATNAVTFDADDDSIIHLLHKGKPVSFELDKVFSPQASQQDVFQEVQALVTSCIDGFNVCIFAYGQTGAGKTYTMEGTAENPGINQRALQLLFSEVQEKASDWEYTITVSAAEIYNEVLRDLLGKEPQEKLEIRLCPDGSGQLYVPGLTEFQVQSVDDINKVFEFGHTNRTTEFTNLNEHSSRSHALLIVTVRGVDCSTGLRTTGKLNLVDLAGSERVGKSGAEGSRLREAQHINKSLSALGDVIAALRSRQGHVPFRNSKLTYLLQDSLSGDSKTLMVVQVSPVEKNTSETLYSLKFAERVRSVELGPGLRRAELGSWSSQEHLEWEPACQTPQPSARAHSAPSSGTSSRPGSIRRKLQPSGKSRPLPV

inhibition [1] [%] | inhibition [2] [%] | SMILES
< 20 | < 20 | CCOC(=O)C1=C(C)NC(=S)NC1c1cccc(O)c1 (configuration not stated)
< 20 | < 20 | COc1cccc2[nH]cc(/C(C#N)=C/c3cccnc3)c12
< 20 | < 20 | COc1ccc2[nH]cc(/C(C#N)=C/c3cccnc3)c2c1
< 20 | < 20 | N#C/C(=C\c1ccc2c(c1)OCO2)c1c[nH]c2ccccc12
< 20 | < 20 | COc1ccc2c(/C(C#N)=C/c3cccnc3)c[nH]c2c1

SMILES | inhibition [1] [%] | inhibition [2] [%]
N#C/C(=C\c1cccnc1)c1c[nH]c2ccc(OCc3ccccc3)cc12 | < 20 | < 20
